From ChEMBL document CHEMBL5096209, “Structure-Activity Studies of 3,9-Diazaspiro[5.5]undecane-Based γ-Aminobutyric Acid Type A Receptor Antagonists with Immunomodulatory Effect” (J Med Chem, 2021)

Assays:
Homo sapiens = species: Homo sapiens; experiment: Binding affinity to GABA receptor (unknown origin) assessed as equilibrium binding constant by schild plot analysis; details: filed as antagonist
[1] = Apparent permeability of compound across basolateral to apical side in MDCK cells; type: ADME, cell-based, Canis lupus familiaris; details: dog
Procedure, shortened: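 MDR1-transfected MDCK monolayers, 0.5 μM test compound added apically or basally. Bidirectional apparent permeability measured in triplicate. Efflux ratio is B→A permeability divided by A→B permeability.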

CD4+ve Th = experiment: Induction of cell proliferation of human CD4+ve Th cells at 50 uM measured after 96 hrs in presence of alprazolam by flow cytometry analysis relative to control; type: functional
Procedure, shortened: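 Human PBMC from leukocyte cones were CFSE-stained (5 μM) and held at high density overnight. They were then stimulated with soluble anti-CD3 OKT3 (100 pg/mL) plus alprazolam 33 μM, with test compound at 50 μM, for 96 h. CD4+/CD8+ proliferation was measured by CFSE dilution on flow cytometry, at least six independent experiments.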

[2] = Receptor occupancy at human GABA receptor

Kb (Homo sapiens)	Papp B→A [1]	pIC50 [2]	Structure (SMILES)	Activity (CD4+ve Th)
6.9 nM	–	–	O=C(Nc1cccc(C(=O)N2CCC3(CCNCC3)CC2)c1)c1cccs1	–
–	15 ×10⁻⁶ cm/s	7.152	Cc1cccc(C(=O)N2CCC3(CCNCC3)CC2)c1	20%
